# Data as given in ChEMBL document CHEMBL1121502, “Antiallergy activity of 10-oxo-10-H-pyridazino[6,1-b]quinazoline-2-carboxylic acids” (1980).
# How the values were obtained:
# Type in all cases: functional
# Rattus norvegicus [1] = assay: Antiallergic activity is evaluated for its ability to inhibit reaginic passive cutaneous anaphylaxis (PCA) in rats dosed at 0.5 mg/kg intravenously; conditions: route intravenous
# Summary of the method: (§1)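 Antiserum dilutions were injected intradermally at several back sites. 48 h later, rats were challenged i.v. with 1 mg ovalbumin in 1 mL saline containing 0.25% Evans blue. Diameter was plotted against relative antiserum concentration, and the least-squares line was extrapolated to zero antiserum. Groups of five animals were used.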
# Rattus norvegicus [2] = assay: Antiallergic activity is evaluated for its ability to inhibit reaginic passive cutaneous anaphylaxis (PCA) in rats dosed intravenously; conditions: iv; summary of the method: as §1
# Rattus norvegicus [3] = assay: Antiallergy activity is evaluated for its ability to inhibit passive cutaneous anaphylaxis (PCA) in rats, dosed perorally; conditions: po; summary of the method: as §1
# Rattus norvegicus [4] = assay: Antiallergic activity is evaluated for its ability to inhibit reaginic passive cutaneous anaphylaxis (PCA) in rats dosed perorally; conditions: po; summary of the method: as §1
# Rattus norvegicus [5] = assay: Antiallergic activity is evaluated for its ability to inhibit reaginic passive cutaneous anaphylaxis (PCA) in rats dosed intravenously; Value ranges from 1-2; conditions: iv; summary of the method: as §1
# Rattus norvegicus [6] = assay: Antiallergic activity is evaluated for its ability to inhibit reaginic passive cutaneous anaphylaxis (PCA) in rats dosed at 5 mg/kg intravenously; conditions: ip, in the assay text read “intraperitoneally” for “intravenously”; summary of the method: as §1
Structure (SMILES),inhibition in vivo at 0.5 mg/kg (Rattus norvegicus [1]),inhibition in vivo at 5 mg/kg (Rattus norvegicus [6]),further results
O=C(O)c1ccc2nc3ccc(Cl)cc3c(=O)n2n1,91%,–,–
O=C(O)c1ccc2nc3cc4ccccc4cc3c(=O)n2n1,36%,–,–
Cc1ccc2nc3ccc(C(=O)O)cn3c(=O)c2c1,–,–,ED50 (Rattus norvegicus [2]): 0.05 mg/kg; ED50 (Rattus norvegicus [3]): 0.7 mg/kg
O=C1c2ccccc2S(=O)(=O)c2cc(-c3nn[nH]n3)ccc21 [DOXANTRAZOLE],–,–,ED50 (Rattus norvegicus [2]): 1 mg/kg; ED50 (Rattus norvegicus [4]): 5 mg/kg
Cc1ccc2c(=O)n3nc(C(=O)O)ccc3nc2c1,32%,–,–
O=C([O-])c1cc(=O)c2c(OCC(O)COc3cccc4oc(C(=O)[O-])cc(=O)c34)cccc2o1.[Na+].[Na+] [CROMOLYN SODIUM],–,–,ED50 (Rattus norvegicus [5]): 1 mg/kg
COC(=O)c1ccc2nc3ccc(Cl)nn3c(=O)c2c1,–,6%,–
O=C(O)c1ccc2nc3ccccc3c(=O)n2n1,76%,–,–
COc1ccc2nc3ccc(C(=O)O)nn3c(=O)c2c1,8%,–,–
O=C(O)c1ccc2c(=O)n3nc(Cl)ccc3nc2c1,–,0%,–
COC(=O)c1ccc2c(=O)n3nc(Cl)ccc3nc2c1,–,0%,–
O=C(O)c1ccc2nc3ccc(Cl)nn3c(=O)c2c1,–,0%,–
Cc1ccc2nc3ccc(C(=O)O)nn3c(=O)c2c1,0%,–,–
